Reference: publication PMC3137751 (Biochemistry, 2010)

Test system: Yeast NAD+-specific isocitrate dehydrogenase (IDH)
Assay: Kinetic analyses: isocitrate saturation velocity curves of purified IDH enzymes
Format: biochemical
Conditions: for Hill coef. with respect to isocitrate, − AMP: absence of AMP; for Vmax (apparent), + AMP: isocitrate velocity saturation curve; for Vmax (apparent), + AMP / Hill coef. with respect to isocitrate, + AMP: presence of 100 μM AMP
How it was run: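 His-tagged IDH purified by Ni2+-NTA, stored at −20 °C in elution buffer with 20% glycerol, quantified by A280. Assays at 24 °C used 40 mM Tris-HCl pH 7.4, 4 mM MgCl2 and 0.5 mM NAD+. D-isocitrate was varied 0–5 mM, with or without 100 μM AMP, and NADH formation was followed. Apparent S0.5 and Hill coefficients came from saturation curves, Vmax as maximum velocity per mg, over two independent experiments.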

| Molecule | Hill coef. with respect to isocitrate, − AMP | Vmax (apparent), + AMP | Hill coef. with respect to isocitrate, + AMP | reduction in apparent Vmax relative to IDH1/IDH2 (wild-type) (relative to IDH1/IDH2) | reduction in apparent Vmax relative to ^-5IDH1/IDH2 |
| --- | --- | --- | --- | --- | --- |
| IDH1^G15D/IDH2: full-length IDH1 with G15D substitution plus IDH2; stable tetramer (protein, left off: histidine tag, C-terminal, kept) chain 1: ATAAQAERTLPKKYDGRFTVTLIPGDGVGKEITDSVRTIFEAENIPIDWETINIKQTDHKEGVYEAVESLKRNKIGLKGLWHTPADQTGHGSLNVALRKQLDIYANVALFKSLKGVKTRIPDIDLIVIRENTEGEFSGLEHESVPGVVESLKVMTRPKTERIARFAFDFAKKYNRKSVTAVHKANIMKLGDGLFRNIITEIGQKEYPDIDVSSIIVDNASMQAVAKPHQFDVLVTPSMYGTILGNIGAALIGGPGLVAGANFGRDYAVFEPGSRHVGLDIKGQNVANPTAMILSSTLMLNHLGLNEYATRISKAVHETIAEGKHTTRDIGGSSSTTDFTNEIINKLSTM chain 2: ATVKQPSIGRYTGKPNPSTGKYTVSFIEGDGIGPEISKSVKKIFSAANVPIEWESCDVSPIFVNGLTTIPDPAVQSITKNLVALKGPLATPIGKGHRSLNLTLRKTFGLFANVRPAKSIEGFKTTYENVDLVLIRENTEGEYSGIEHIVCPGVVQSIKLITRDASERVIRYAFEYARAIGRPRVIVVHKSTIQRLADGLFVNVAKELSKEYPDLTLETELIDNSVLKVVTNPSAYTDAVSVCPNLYGDILSDLNSGLSAGSLGLTPSANIGHKISIFEAVHGSAPDIAGQDKANPTALLLSSVMMLNHMGLTNHADQIQNAVLSTIASGPENRTGDLAGTATTSSFTEAVIKRL | 2.3 | 21.9 units/mg | 2.0 | ~ 38% |  |
| ^-5IDH1^G15D/IDH2: truncated -5 IDH1 with G15D replacement plus IDH2; tetrameric (protein, left off: histidine tag, C-terminal, kept) chain 1: AERTLPKKYDGRFTVTLIPGDGVGKEITDSVRTIFEAENIPIDWETINIKQTDHKEGVYEAVESLKRNKIGLKGLWHTPADQTGHGSLNVALRKQLDIYANVALFKSLKGVKTRIPDIDLIVIRENTEGEFSGLEHESVPGVVESLKVMTRPKTERIARFAFDFAKKYNRKSVTAVHKANIMKLGDGLFRNIITEIGQKEYPDIDVSSIIVDNASMQAVAKPHQFDVLVTPSMYGTILGNIGAALIGGPGLVAGANFGRDYAVFEPGSRHVGLDIKGQNVANPTAMILSSTLMLNHLGLNEYATRISKAVHETIAEGKHTTRDIGGSSSTTDFTNEIINKLSTM chain 2: ATVKQPSIGRYTGKPNPSTGKYTVSFIEGDGIGPEISKSVKKIFSAANVPIEWESCDVSPIFVNGLTTIPDPAVQSITKNLVALKGPLATPIGKGHRSLNLTLRKTFGLFANVRPAKSIEGFKTTYENVDLVLIRENTEGEYSGIEHIVCPGVVQSIKLITRDASERVIRYAFEYARAIGRPRVIVVHKSTIQRLADGLFVNVAKELSKEYPDLTLETELIDNSVLKVVTNPSAYTDAVSVCPNLYGDILSDLNSGLSAGSLGLTPSANIGHKISIFEAVHGSAPDIAGQDKANPTALLLSSVMMLNHMGLTNHADQIQNAVLSTIASGPENRTGDLAGTATTSSFTEAVIKRL | 2.2 | 15.4 units/mg | 2.0 |  | ~ 50% |
| ^-5IDH1^D168K/IDH2: truncated -5 IDH1 with D168K replacement plus IDH2; tetrameric (protein, left off: histidine tag, C-terminal, kept) chain 1: AERTLPKKYGGRFTVTLIPGDGVGKEITDSVRTIFEAENIPIDWETINIKQTDHKEGVYEAVESLKRNKIGLKGLWHTPADQTGHGSLNVALRKQLDIYANVALFKSLKGVKTRIPDIDLIVIRENTEGEFSGLEHESVPGVVESLKVMTRPKTERIARFAFKFAKKYNRKSVTAVHKANIMKLGDGLFRNIITEIGQKEYPDIDVSSIIVDNASMQAVAKPHQFDVLVTPSMYGTILGNIGAALIGGPGLVAGANFGRDYAVFEPGSRHVGLDIKGQNVANPTAMILSSTLMLNHLGLNEYATRISKAVHETIAEGKHTTRDIGGSSSTTDFTNEIINKLSTM chain 2: ATVKQPSIGRYTGKPNPSTGKYTVSFIEGDGIGPEISKSVKKIFSAANVPIEWESCDVSPIFVNGLTTIPDPAVQSITKNLVALKGPLATPIGKGHRSLNLTLRKTFGLFANVRPAKSIEGFKTTYENVDLVLIRENTEGEYSGIEHIVCPGVVQSIKLITRDASERVIRYAFEYARAIGRPRVIVVHKSTIQRLADGLFVNVAKELSKEYPDLTLETELIDNSVLKVVTNPSAYTDAVSVCPNLYGDILSDLNSGLSAGSLGLTPSANIGHKISIFEAVHGSAPDIAGQDKANPTALLLSSVMMLNHMGLTNHADQIQNAVLSTIASGPENRTGDLAGTATTSSFTEAVIKRL | 2.2 | 15.3 units/mg | 2.0 |  | ~ 50% |
| ^-5IDH1/IDH2: IDH with five residues truncated from the amino terminus of IDH1; octameric (protein, left off: histidine tag, C-terminal, kept) chain 1: AERTLPKKYGGRFTVTLIPGDGVGKEITDSVRTIFEAENIPIDWETINIKQTDHKEGVYEAVESLKRNKIGLKGLWHTPADQTGHGSLNVALRKQLDIYANVALFKSLKGVKTRIPDIDLIVIRENTEGEFSGLEHESVPGVVESLKVMTRPKTERIARFAFDFAKKYNRKSVTAVHKANIMKLGDGLFRNIITEIGQKEYPDIDVSSIIVDNASMQAVAKPHQFDVLVTPSMYGTILGNIGAALIGGPGLVAGANFGRDYAVFEPGSRHVGLDIKGQNVANPTAMILSSTLMLNHLGLNEYATRISKAVHETIAEGKHTTRDIGGSSSTTDFTNEIINKLSTM chain 2: ATVKQPSIGRYTGKPNPSTGKYTVSFIEGDGIGPEISKSVKKIFSAANVPIEWESCDVSPIFVNGLTTIPDPAVQSITKNLVALKGPLATPIGKGHRSLNLTLRKTFGLFANVRPAKSIEGFKTTYENVDLVLIRENTEGEYSGIEHIVCPGVVQSIKLITRDASERVIRYAFEYARAIGRPRVIVVHKSTIQRLADGLFVNVAKELSKEYPDLTLETELIDNSVLKVVTNPSAYTDAVSVCPNLYGDILSDLNSGLSAGSLGLTPSANIGHKISIFEAVHGSAPDIAGQDKANPTALLLSSVMMLNHMGLTNHADQIQNAVLSTIASGPENRTGDLAGTATTSSFTEAVIKRL | 3.1 | 30.3 units/mg | 3.5 |  |  |
